Where a SMILES comes first, the peptide text is derived from it. [ ]: non-standard residue; d: D form. Cha = N[C@@H](CC1CCCCC1)C(=O)O; Nle = CCCC[C@H](N)C(=O)O
Tests used:
[1] = biological target: T1, C5a anaphylatoxin chemotactic receptor 1 (Homo sapiens, UniProt P21730); experiment: Ability to inhibit the binding of […] to polymorphonuclear leukocyte (PMNL) membrane receptor
T1 sequence (P21730 whole entry): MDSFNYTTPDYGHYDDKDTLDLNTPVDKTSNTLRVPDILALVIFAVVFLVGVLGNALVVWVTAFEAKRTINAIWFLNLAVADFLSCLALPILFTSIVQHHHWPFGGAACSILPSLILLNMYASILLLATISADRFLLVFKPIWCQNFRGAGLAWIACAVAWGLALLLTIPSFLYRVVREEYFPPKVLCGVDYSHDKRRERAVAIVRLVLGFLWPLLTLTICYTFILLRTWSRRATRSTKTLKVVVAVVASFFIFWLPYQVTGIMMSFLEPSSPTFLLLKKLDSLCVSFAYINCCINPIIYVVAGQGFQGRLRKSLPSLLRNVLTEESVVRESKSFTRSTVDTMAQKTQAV
Outline: (§1)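 Competition for radioiodinated C5a binding to human PMNL membranes, isolated by nitrogen cavitation and Percoll gradient. Tracer made by glucose oxidase-lactoperoxidase iodination and affinity-purified. Buffered balanced salts (pH 7.0), 0.25% gelatin, protease inhibitors, 50–250 pM 125I-C5a, 5–20 μg/mL membranes. 60 min, ambient temperature, filtration. IC50 from linear regression; Ki by Cheng–Prusoff. Single-point lines give percent inhibition at 1 mM peptide.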

[2] = Compound was evaluated for its ability to stimulate polymorphonuclear leukocyte (PMNL) chemokinetic migration; format: functional, Homo sapiens
Outline: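 Human blood PMNL from density-gradient centrifugation, with hypotonic red-cell lysis and three washes. Cells at 2×10^8/mL in 0.3% agarose, set as 1-μL droplets, chilled 10 min on ice, then overlaid with buffer ± stimulus. Buffer: Earle's salts, 20 mM HEPES pH 7.0, 0.25% gelatin. Run 2 h at 37 °C. Migration from droplet edge, minus buffer control, as % of peak rC5a response. Dose-response dosing.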

[3] = biological target: T2, C5a anaphylatoxin chemotactic receptor 1 (Homo sapiens) (UniProt P21730); experiment: Compound was evaluated for its ability to inhibit the binding of […] to polymorphonuclear leukocyte (PMNL) membrane receptor at 1 mM concentration.; outline: as §1
T2 sequence (whole entry): T1 sequence (P21730 whole entry)

Row | Compound | Ki [1] [µM] | Efficacy [2] [%] | inhibition [3] [%]
1 | CCCC[C@H](NC(=O)[C@H](CCCC)NC(=O)[C@H](CCCC)NC(=O)[C@H](CC(=O)O)NC(=O)[C@H](CCCCN)NC(=O)[C@H](Cc1c[nH]cn1)NC(C)=O)C(=O)NCC(=O)N[C@@H](CCCN=C(N)N)C(=O)O (Ac-HKD[Nle][Nle][Nle]GR-OH) | 210 |  | 
2 | CC(=O)N[C@@H](Cc1c[nH]cn1)C(=O)NC(CCCCN)C(=O)N[C@@H](CC(=O)O)C(=O)NC(CC1CCCCC1)C(=O)N[C@H](CC1CCCCC1)C(=O)N[C@@H](CC(C)C)C(=O)N[C@H](C)C(=O)N[C@@H](CCCN=C(N)N)C(=O)O (single isomer, unassigned) | 600 | 71 | 
3 | CC(=O)N[C@@H](Cc1c[nH]cn1)C(=O)N[C@@H](CCCCN)C(=O)N[C@@H](CC(=O)O)C(=O)N[C@@H](CC1CCCCC1)C(=O)N[C@@H](CC1CCCCC1)C(=O)N[C@@H](CC1CCCCC1)C(=O)N[C@H](C)C(=O)N[C@@H](CCCN=C(N)N)C(=O)O | 10 | 67 | 
4 | CSCC[C@H](NC(=O)[C@H](CC(=O)O)NC(=O)[C@H](CCCCN)NC(=O)[C@H](Cc1c[nH]cn1)NC(C)=O)C(=O)N[C@@H](CCC(N)=O)C(=O)N[C@@H](CC1CCCCC1)C(=O)NCC(=O)N[C@@H](CCCN=C(N)N)C(=O)O (Ac-HKDMQ[Cha]GR-OH) |  |  | 30
5 | CC[C@H](C)[C@H](NC(=O)[C@H](CC1CCCCC1)NC(=O)[C@H](CC1CCCCC1)NC(=O)[C@H](CC(=O)O)NC(=O)[C@H](CCCCN)NC(=O)[C@H](Cc1c[nH]cn1)NC(C)=O)C(=O)N[C@H](C)C(=O)N[C@@H](CCCN=C(N)N)C(=O)O | 2 | 56 | 
6 | CC(=O)N[C@@H](Cc1c[nH]cn1)C(=O)N[C@@H](CCCCN)C(=O)N[C@@H](CC(=O)O)C(=O)N[C@@H](CC1CCCCC1)C(=O)N[C@@H](CC1CCCCC1)C(=O)N[C@@H](CC(C)C)C(=O)N[C@H](C)C(=O)N[C@@H](CCCN=C(N)N)C(=O)O | 2.9 | 57 | 
7 | CC(=O)N[C@@H](Cc1c[nH]cn1)C(=O)N[C@@H](CCCCN)C(=O)N[C@@H](CC(=O)O)C(=O)N[C@@H](CC1CCCCC1)C(=O)N[C@H](CC1CCCCC1)C(=O)N[C@@H](CC(C)C)C(=O)N[C@H](C)C(=O)N[C@@H](CCCN=C(N)N)C(=O)O |  |  | 26
8 | CCC[C@H](NC(=O)[C@H](CC1CCCCC1)NC(=O)[C@H](CC1CCCCC1)NC(=O)[C@H](CC(=O)O)NC(=O)[C@H](CCCCN)NC(=O)[C@H](Cc1c[nH]cn1)NC(C)=O)C(=O)N[C@H](C)C(=O)N[C@@H](CCCN=C(N)N)C(=O)O | 5.3 | 55 | 
9 | CC(=O)N[C@@H](Cc1c[nH]cn1)C(=O)N[C@@H](CCCCN)C(=O)N[C@@H](CC(=O)O)C(=O)N[C@@H](Cc1ccccc1)C(=O)N[C@@H](Cc1ccccc1)C(=O)N[C@@H](Cc1ccccc1)C(=O)N[C@H](C)C(=O)N[C@@H](CCCN=C(N)N)C(=O)O | 750 | 109 | 
10 | CC(=O)N[C@@H](Cc1c[nH]cn1)C(=O)N[C@@H](CCCCN)C(=O)N[C@@H](CC(=O)O)C(=O)N[C@@H](CC1CCCCC1)C(=O)N[C@@H](CC1CCCCC1)C(=O)N[C@H](C(=O)N[C@H](C)C(=O)N[C@@H](CCCN=C(N)N)C(=O)O)C(C)C | 1.6 | 60 | 
11 | CC(=O)N[C@@H](Cc1c[nH]cn1)C(=O)N[C@@H](CCCCN)C(=O)N[C@@H](CC(=O)O)C(=O)N[C@@H](CC1CCCCC1)C(=O)N[C@@H](CC1CCCCC1)C(=O)N[C@@H](CC1CCCCC1)C(=O)NCC(=O)N[C@@H](CCCN=C(N)N)C(=O)O (Ac-HKD[Cha][Cha][Cha]GR-OH) | 25 | 75 | 
12 | Ac-HKDMQLGR-OH |  | 107 | 
13 | CC(=O)N[C@@H](Cc1c[nH]cn1)C(=O)N[C@@H](CCCCN)C(=O)N[C@@H](CC(=O)O)C(=O)N[C@@H](Cc1ccc(O)cc1)C(=O)N[C@@H](Cc1ccc(O)cc1)C(=O)N[C@@H](Cc1ccc(O)cc1)C(=O)N[C@H](C)C(=O)N[C@@H](CCCN=C(N)N)C(=O)O |  |  | < 20
